Ten compounds from ChEMBL document CHEMBL1140293, “Irreversible inactivation of trypanothione reductase by unsaturated Mannich bases: a divinyl ketone as key intermediate” (J Med Chem, 2005) can be followed below.

In one series the test system is Plasmodium falciparum. Description: Antiparasitic activity against chloroquine-sensitive Plasmodium falciparum 3D7 in erythrocytes. In kind it is functional. The following applies: read-out: ED50 (the source's name).
In series [1] the target is T1, Glutathione reductase, mitochondrial (Homo sapiens, UniProt P00390).
T1 sequence (P00390 whole entry): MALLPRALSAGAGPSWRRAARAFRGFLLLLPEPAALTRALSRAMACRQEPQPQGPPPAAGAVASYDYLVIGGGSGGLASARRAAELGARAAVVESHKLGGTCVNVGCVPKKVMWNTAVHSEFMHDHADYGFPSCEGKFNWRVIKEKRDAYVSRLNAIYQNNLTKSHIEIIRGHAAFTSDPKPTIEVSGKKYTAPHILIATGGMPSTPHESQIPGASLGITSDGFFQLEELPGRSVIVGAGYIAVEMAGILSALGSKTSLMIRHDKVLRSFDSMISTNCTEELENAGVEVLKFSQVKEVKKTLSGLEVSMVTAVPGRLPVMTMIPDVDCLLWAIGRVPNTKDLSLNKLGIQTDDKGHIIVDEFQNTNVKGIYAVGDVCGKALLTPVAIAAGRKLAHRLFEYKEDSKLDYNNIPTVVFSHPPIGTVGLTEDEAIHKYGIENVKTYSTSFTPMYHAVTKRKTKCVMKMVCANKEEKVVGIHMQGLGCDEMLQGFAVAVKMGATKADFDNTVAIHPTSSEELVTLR
The series is described as follows: Inhibition of human glutathione reductase after 5 mins pre-incubation with NADPH in presence of 500 uM GSSG substrate. In a few lines: (§1)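 Enzyme (T. cruzi TR, human GR or P. falciparum TrxR) preincubated 5 min at 25 °C with 160 μM NADPH and 0–20 μM inhibitor, 2% DMSO, 50 μL; 5 μL aliquot into respective standard assay with substrate at 5× Km (100 μM TS2, 500 μM GSSG, 34 μM thioredoxin-2), residual activity at 340 nm.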

The target in series [2] is Trypanothione reductase (Trypanosoma cruzi) (UniProt P28593). The series is described as follows: Inhibition of reduced Trypanosoma cruzei trypanothione reductase at freshly prepared 100 uM. In a few lines: (§2)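 Recombinant T. cruzi TR (0.5 μM) preincubated at 25 °C with inhibitor, with or without 200 μM NADPH, in 40 mM HEPES, 1 mM EDTA, pH 7.5; 5 μL aliquots taken over time into standard assay (100 μM NADPH, 110 μM TS2, A340 decrease). Inhibitor from fresh or stored DMSO stock (stored at 4 °C); half-time at 100 μM. Controls: enzyme+NADPH+DMSO, enzyme+inhibitor without NADPH.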

Series [3] in a line: Cytotoxicity against human KB cells by Alamar blue assay. Particulars: read-out: ED50 (the source's name). The series is classed as cell-based. The method in brief:
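Human oral pharyngeal carcinoma KB cells; Alamar Blue read-out with podophyllotoxin positive control; ED50 calculated relative to blanks and untreated controls.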
(In general: Resazurin is reduced to fluorescent resorufin, in cell work by metabolically active cells.)

The nature of series [4]: Inhibition of Plasmodium falciparum thioredoxin reductase in presence of 34 uM thioredoxin 2 substrate. In a few lines: (§3)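 Direct assay at 25 °C, NADPH oxidation at 340 nm, 100 μM NADPH, 1% DMSO; six to eight inhibitor levels 0–100 μM, duplicate. TR: 100 μM TS2, 100 mM phosphate pH 7.0. GR (human): 500 or 50 μM GSSG, 100 mM potassium phosphate pH 7.0, 200 mM KCl. P. falciparum TrxR: 34 μM D. melanogaster thioredoxin-2, 100 mM phosphate pH 7.4, 2 mM EDTA.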

Series [5] concerns the target T1, Glutathione reductase, mitochondrial. Description: Inhibition of human glutathione reductase in presence of 50 uM GSSG substrate. In a few lines: as §3
For series [6], the target named is T2, Trypanothione reductase (Trypanosoma cruzi, UniProt P28593). Description: Inhibition of Trypanosoma cruzi trypanothione reductase after 5 mins pre-incubation with NADPH in presence of 100 uM TS2 substrate. In a few lines:
as §1

For series [7], the target named is T2, Trypanothione reductase. The series is described as follows: Inhibition of Trypanosoma cruzi trypanothione reductase in presence of 100 uM TS2 substrate. The method in brief: as §3
Series [8] relates to Trypanosoma brucei rhodesiense. The series is described as follows: Antiparasitic activity against Trypanosoma brucei rhodesiense STIB900 blood stream form. In kind it is functional. Particulars: read-out: ED50 (the source's name). In a few lines:
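Bloodstream-form parasites treated for 3 days; viability by tetrazolium salt colorimetric assay with pentamidine isethionate reference; ED50 derived by sigmoidal regression.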

The subject of another series is Trypanosoma cruzi. Description: Antiparasitic activity against Trypanosoma cruzi MHOM/CL/00/Tulahuan-LacZ intracellular amastigotes. In kind it is functional. Particulars: read-out: ED50 (the source's name).
The target of series [9] is T1, Glutathione reductase, mitochondrial. Description: Inhibition of human glutathione reductase in presence of 500 uM GSSG substrate. In a few lines: as §3
The next series has as its system Leishmania donovani. Description: Antiparasitic activity against Leishmania donovani MHOM/ET/67/HU3 intracellular amastigotes. Particulars: read-out: ED50 (the source's name). The series is classed as functional.
The nature of series [10]: Toxicity in macrophages at >=156 uM. The series is classed as cell-based. Particulars: human, macrophage.
Series [11] is described as follows: Inhibition of Plasmodium falciparum thioredoxin reductase after 5 min pre-incubation with NADPH in presence of 34 uM thioredoxin 2 substrate. In a few lines:
as §1

Series [12] addresses Trypanothione reductase (Trypanosoma cruzi) (UniProt P28593). The series is described as follows: Inhibition of Trypanosoma cruzei trypanothione reductase at 5 uM stored compound within 5 mins. In a few lines: as §2
For series [13] the target is unchanged. Description: Inhibition of Trypanosoma cruzei reduced trypanothione reductase at 5 uM freshly prepared compound within less than 5 mins. In a few lines: as §2
Series [14] shares this target. Description: Inactivation of Trypanosoma cruzei reduced trypanothione reductase at 100 uM freshly prepared compound. On the set-up: scale not given: the % may be the effect or the level left. The method in brief: as §2
Series [15] has the same target. The series is described as follows: Inactivation of Trypanosoma cruzei reduced trypanothione reductase at 100 uM stored compound. On the set-up: scale not given: the % may be the effect or the level left. The method in brief: as §2
Series [16] shares this target. The series is described as follows: Inhibition of Trypanosoma cruzei reduced trypanothione reductase at 100 uM. The method in brief: as §2
Series [17] shares this target. Description: Inactivation of Trypanosoma cruzei trypanothione reductase at 200 uM. In a few lines:
as §2

Calls of active or inactive are those of the source. The rule behind the calls is not given here.

Sequence of Trypanothione reductase (Trypanosoma cruzi) (P28593 whole entry, looked up): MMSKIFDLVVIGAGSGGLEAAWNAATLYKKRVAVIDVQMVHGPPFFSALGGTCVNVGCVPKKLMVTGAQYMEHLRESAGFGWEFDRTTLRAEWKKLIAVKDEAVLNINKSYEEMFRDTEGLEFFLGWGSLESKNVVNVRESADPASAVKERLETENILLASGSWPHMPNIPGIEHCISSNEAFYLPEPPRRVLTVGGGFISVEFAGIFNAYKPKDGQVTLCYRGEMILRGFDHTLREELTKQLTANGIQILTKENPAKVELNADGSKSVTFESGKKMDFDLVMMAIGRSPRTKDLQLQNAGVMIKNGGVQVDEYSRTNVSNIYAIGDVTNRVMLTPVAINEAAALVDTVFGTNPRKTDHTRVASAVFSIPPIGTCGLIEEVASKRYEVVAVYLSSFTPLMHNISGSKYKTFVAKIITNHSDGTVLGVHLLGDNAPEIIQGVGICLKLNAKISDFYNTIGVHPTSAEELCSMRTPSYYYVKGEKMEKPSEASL
T2 sequence (P28593 whole entry): as the sequence (P28593 whole entry, looked up) above

`CCN(CC)CCCC(C)Nc1ccnc2cc(Cl)ccc12` (centres undefined) [CHLOROQUINE]: the EC50 in the series on Plasmodium falciparum came to 0.0058 µM.
For orientation: IC50 means the concentration that gives 50% inhibition. For `C=CC(=O)/C=C/c1ccccc1Cl`, the 50% inhibitory concentration (IC50) in [1] came to 5 µM; in series [4], 3.7 µM; in series [5] it was 18.5 µM; on Trypanothione reductase [6], 2000 nM; at Trypanothione reductase [7] it was 8 µM; in series [9] it was 190 µM. Further, the IC50 in [11] was 400 nM. Moreover, the T1/2 in [2] was less than 0.75 min. In addition, the CC50 in [3] is 1230 µM. Besides, the EC50 in series [8] is 1900 nM; in the series on Trypanosoma cruzi, 12.5 µM; with Leishmania donovani, 68 µM; with Plasmodium falciparum it was 46.7 µM. Moreover, the Activity entry in [10] is reported as “Toxic”.
One may read the inhibition as the change of the read-out against control, counted positive when it falls. With `CN(C)CCC(=O)/C=C/c1ccccc1Cl`, the T1/2 in series [2] was 8.6 min. Besides, in series [3], the CC50 is 14.2 µM. Further, the inhibition was determined as 70% in series [12] and 30% in series [13]. The EC50 in series [8] came to 1800 nM; with Trypanosoma cruzi, 8.7 µM; in the series with Leishmania donovani, 41.6 µM; with Plasmodium falciparum, 27 µM. Also, the Activity in [14] and in series [15] was greater than 99% in each case.
As for `O=C(/C=C/c1ccccc1Cl)CCN1CCCCC1`, the T1/2 in series [2] came to 7.5 min. The CC50 in series [3] came to 7.3 µM. Further, the EC50 in [8] was found to be 800 nM; in the series with Trypanosoma cruzi, 11.8 µM; in the series on Leishmania donovani it was 13 µM; in the series on Plasmodium falciparum, 16.2 µM.
Turning to `O=C(/C=C/c1ccccc1Cl)CCN1CCOCC1`, the T1/2 in [2] stood at 2 min.
`O=C(Cn1ccnc1[N+](=O)[O-])NCc1ccccc1` [BENZNIDAZOLE]: the EC50 in the series with Trypanosoma cruzi was 4.2 µM.
Consider `O=C1C=CC(c2ccccc2Cl)C1` (centres undefined), for which the outcome in [16] was inactive.
On to `N=C(N)c1ccc(OCCCCCOc2ccc(C(=N)N)cc2)cc1` [PENTAMIDINE], for which the EC50 was found to be 0.1 nM in series [8], 4.2 µM in the series on Trypanosoma cruzi and 28.9 µM in the series on Leishmania donovani.
On to `COc1cc([C@@H]2c3cc4c(cc3[C@H](O)[C@H]3COC(=O)[C@H]23)OCO4)cc(OC)c1OC` [PODOFILOX], for which, in series [3], the CC50 came out at 0.07 µM.
`CN(C)CC(C)(C)C(=O)/C=C/c1ccccc1Cl`: the result in series [17] was inactive.
